Active and inactive are the calls of the source. No cut-off for these calls is given here.
What was measured:
[1] = target: T1, Alpha-2A adrenergic receptor (Homo sapiens, UniProt P08913); test: Displacement of [3H] RX821002 from alpha2A adrenergic receptor (unknown origin)
T1 sequence (P08913 whole entry): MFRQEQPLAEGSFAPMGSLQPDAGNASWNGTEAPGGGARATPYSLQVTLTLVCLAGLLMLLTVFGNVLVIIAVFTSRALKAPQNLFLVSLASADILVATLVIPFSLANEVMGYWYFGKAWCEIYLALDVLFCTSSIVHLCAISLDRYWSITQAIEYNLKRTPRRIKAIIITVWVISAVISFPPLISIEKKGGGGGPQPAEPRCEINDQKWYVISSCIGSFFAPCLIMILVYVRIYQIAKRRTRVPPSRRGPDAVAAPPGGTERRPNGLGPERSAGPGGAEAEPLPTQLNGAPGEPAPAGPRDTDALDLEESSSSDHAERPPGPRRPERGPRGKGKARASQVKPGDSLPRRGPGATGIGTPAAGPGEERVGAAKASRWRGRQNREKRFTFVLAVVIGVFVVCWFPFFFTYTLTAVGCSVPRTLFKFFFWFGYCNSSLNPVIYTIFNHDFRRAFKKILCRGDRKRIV

[2] = target: D(1B) dopamine receptor (Homo sapiens, UniProt P21918); test: Displacement of [3H] SCH23390 from D5 receptor (unknown origin)
Chain of D(1B) dopamine receptor (P21918 whole entry): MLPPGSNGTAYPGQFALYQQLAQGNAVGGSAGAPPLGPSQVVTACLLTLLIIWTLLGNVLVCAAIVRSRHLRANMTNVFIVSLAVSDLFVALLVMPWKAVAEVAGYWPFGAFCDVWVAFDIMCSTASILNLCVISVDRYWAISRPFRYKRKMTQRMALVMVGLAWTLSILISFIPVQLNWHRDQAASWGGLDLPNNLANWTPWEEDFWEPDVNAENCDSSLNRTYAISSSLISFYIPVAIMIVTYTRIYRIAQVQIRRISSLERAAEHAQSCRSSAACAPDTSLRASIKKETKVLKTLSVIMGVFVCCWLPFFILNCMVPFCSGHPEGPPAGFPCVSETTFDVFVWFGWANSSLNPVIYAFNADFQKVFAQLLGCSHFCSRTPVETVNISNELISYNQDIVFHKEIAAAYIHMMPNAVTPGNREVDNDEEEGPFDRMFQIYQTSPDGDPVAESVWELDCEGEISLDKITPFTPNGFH

[3] = target: Muscarinic acetylcholine receptor M3 (Homo sapiens, UniProt P20309); test: Displacement of [3H] NMS from muscarinic M3 receptor (unknown origin)
Chain of Muscarinic acetylcholine receptor M3 (P20309 whole entry): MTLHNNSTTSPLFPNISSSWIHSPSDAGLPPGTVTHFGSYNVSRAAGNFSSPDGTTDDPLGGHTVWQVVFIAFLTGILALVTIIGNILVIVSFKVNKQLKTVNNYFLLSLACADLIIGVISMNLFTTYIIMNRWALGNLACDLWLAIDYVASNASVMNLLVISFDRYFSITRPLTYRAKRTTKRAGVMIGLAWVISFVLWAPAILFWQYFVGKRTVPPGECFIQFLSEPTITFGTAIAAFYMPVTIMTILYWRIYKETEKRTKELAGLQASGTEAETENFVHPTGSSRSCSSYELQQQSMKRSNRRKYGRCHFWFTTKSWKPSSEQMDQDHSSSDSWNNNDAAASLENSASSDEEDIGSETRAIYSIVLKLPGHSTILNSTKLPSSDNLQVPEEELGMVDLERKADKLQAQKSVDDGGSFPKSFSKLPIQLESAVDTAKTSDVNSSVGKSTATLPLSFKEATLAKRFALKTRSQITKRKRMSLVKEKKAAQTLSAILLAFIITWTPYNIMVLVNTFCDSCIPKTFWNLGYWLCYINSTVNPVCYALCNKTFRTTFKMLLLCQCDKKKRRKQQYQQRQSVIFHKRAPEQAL
Procedure, shortened: (§1)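 Radioligand competition binding; Ki given as mean ± SD from two individual experiments, each run in triplicate.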

[4] = target: D(2) dopamine receptor (Homo sapiens, UniProt P14416); test: Displacement of [3H] Spiperone from human D2S receptor expressed in CHO cells by competitive radioligand binding assay; format: cell-based
Chain of D(2) dopamine receptor (P14416 whole entry): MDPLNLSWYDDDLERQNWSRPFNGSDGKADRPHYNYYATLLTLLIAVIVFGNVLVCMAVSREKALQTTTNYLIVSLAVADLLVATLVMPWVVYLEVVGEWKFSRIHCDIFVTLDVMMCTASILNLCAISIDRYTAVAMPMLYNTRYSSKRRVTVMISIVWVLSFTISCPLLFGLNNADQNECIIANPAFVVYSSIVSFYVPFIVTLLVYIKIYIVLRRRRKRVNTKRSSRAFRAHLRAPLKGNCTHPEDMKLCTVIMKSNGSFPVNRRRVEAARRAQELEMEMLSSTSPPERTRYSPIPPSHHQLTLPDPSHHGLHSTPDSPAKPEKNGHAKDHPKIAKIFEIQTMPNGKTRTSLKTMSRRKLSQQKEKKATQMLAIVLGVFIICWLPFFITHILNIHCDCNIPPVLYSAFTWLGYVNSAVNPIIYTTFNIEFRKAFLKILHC

[5] = target: D(3) dopamine receptor (Homo sapiens, UniProt P35462); test: Displacement of [3H] Spiperone from human D3 receptor expressed in CHO cells by competitive radioligand binding assay; format: cell-based
Chain of D(3) dopamine receptor (P35462 whole entry): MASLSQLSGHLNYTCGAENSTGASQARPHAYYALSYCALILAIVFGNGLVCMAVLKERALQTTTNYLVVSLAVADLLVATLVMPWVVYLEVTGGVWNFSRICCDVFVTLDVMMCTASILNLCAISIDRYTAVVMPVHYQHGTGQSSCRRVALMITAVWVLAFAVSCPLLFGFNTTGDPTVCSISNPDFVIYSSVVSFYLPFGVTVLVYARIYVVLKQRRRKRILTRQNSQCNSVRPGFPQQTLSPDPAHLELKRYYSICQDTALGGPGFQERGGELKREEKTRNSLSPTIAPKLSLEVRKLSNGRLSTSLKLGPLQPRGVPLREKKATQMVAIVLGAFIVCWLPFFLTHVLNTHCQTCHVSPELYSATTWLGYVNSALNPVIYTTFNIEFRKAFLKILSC

[6] = target: Mu-type opioid receptor (Homo sapiens, UniProt P35372); test: Displacement of [3H] diprenorphine from mu opioid receptor (unknown origin); procedure, shortened: as §1
Chain of Mu-type opioid receptor (P35372 whole entry): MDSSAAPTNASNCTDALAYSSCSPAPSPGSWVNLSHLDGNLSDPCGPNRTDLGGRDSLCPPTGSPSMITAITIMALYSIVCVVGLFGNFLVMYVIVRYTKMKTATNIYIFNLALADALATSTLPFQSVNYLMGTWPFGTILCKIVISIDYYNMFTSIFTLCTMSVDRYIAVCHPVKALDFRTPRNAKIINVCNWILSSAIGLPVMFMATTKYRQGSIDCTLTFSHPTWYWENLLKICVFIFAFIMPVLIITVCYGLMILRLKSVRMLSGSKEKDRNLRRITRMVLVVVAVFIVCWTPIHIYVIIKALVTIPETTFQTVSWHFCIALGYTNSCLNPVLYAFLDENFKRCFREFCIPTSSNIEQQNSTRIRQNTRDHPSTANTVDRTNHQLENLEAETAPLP

[7] = target: 5-hydroxytryptamine receptor 2A (Homo sapiens, UniProt P28223); test: Displacement of [3H] Ketanserin from 5HT2A receptor (unknown origin)
Chain of 5-hydroxytryptamine receptor 2A (P28223 whole entry): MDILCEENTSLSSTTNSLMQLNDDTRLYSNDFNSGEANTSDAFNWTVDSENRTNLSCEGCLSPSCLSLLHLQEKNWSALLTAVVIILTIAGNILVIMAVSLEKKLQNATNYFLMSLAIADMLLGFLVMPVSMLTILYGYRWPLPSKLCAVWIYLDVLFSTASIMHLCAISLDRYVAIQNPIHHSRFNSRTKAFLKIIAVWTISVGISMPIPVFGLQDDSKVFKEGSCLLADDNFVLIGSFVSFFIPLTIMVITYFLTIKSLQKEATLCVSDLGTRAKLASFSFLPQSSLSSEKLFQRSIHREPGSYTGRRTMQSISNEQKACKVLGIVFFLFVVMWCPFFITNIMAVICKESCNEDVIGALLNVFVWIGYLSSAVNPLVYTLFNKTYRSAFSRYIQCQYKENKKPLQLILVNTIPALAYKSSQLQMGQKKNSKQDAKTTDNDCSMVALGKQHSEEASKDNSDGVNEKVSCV

[8] = target: T2, Alpha-1A adrenergic receptor (Homo sapiens) (UniProt P35348); test: Antagonist activity at human alpha1A adrenergic receptor expressed in HEK293T cells assessed as accumulation of inositol monophosphate using d2-labelled IP1 conjugate incubated for 60 mins by HTRF assay; format: functional, cell-based
T2 sequence (whole entry): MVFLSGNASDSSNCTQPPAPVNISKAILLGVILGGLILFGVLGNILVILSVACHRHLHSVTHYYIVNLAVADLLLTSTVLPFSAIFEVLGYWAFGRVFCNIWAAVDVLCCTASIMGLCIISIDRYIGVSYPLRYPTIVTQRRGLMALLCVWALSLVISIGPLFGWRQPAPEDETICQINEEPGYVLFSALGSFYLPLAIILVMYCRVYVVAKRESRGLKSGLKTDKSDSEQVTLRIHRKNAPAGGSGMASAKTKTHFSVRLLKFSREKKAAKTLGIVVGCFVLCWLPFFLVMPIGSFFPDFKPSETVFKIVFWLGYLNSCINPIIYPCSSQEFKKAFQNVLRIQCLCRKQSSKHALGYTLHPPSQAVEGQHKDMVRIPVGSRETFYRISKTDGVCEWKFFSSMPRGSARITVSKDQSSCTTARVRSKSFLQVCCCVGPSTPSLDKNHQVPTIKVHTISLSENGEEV

[9] = target: Delta-type opioid receptor (Homo sapiens, UniProt P41143); test: Displacement of [3H] diprenorphine from delta opioid receptor (unknown origin)
Chain of Delta-type opioid receptor (P41143 whole entry): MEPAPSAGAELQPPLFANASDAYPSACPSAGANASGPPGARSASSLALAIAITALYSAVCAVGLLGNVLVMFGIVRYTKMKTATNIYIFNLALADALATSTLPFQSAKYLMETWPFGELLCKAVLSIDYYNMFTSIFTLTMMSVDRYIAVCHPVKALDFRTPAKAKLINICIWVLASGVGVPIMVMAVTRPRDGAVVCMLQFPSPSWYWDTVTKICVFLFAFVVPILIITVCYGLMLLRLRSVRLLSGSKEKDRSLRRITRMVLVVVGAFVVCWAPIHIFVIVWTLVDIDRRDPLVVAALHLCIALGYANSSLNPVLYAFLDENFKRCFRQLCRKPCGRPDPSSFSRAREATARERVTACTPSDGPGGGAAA

[10] = species: Homo sapiens; test: Selectivity index, ratio of Ki for displacement of [3H] Spiperone from human D2S receptor expressed in CHO cells to Ki for displacement of [3H] Spiperone from human D4.4 receptor expressed in CHO cells; format: cell-based
Procedure, shortened: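 Competition binding against [3H]spiperone on membranes of CHO cells stably expressing cloned human D2L, D2S, D3 or D4.4 receptors. Ki from monophasic curve fits; mean ± SEM of three to seven experiments, each in triplicate. Selectivity calculated as Ki(D2L, D2S or D3) divided by Ki(D4.4).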

[11] = target: D(1A) dopamine receptor (Homo sapiens, UniProt P21728); test: Displacement of [3H] SCH23390 from D1 receptor (unknown origin)
Chain of D(1A) dopamine receptor (P21728 whole entry): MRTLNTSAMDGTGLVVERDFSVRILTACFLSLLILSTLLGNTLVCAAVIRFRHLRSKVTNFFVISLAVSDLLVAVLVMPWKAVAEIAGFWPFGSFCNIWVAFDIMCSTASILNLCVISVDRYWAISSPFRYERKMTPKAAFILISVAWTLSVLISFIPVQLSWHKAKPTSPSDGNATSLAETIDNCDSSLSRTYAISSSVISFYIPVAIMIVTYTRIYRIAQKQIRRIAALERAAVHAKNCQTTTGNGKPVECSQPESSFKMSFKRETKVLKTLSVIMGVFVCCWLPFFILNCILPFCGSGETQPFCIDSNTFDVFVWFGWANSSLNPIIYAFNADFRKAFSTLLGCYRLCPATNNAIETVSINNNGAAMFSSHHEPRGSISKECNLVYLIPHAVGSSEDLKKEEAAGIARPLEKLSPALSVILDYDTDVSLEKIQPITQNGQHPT

[12] = target: T3, Muscarinic acetylcholine receptor M2 (Homo sapiens, UniProt P08172); test: Displacement of [3H] NMS from muscarinic M2 receptor (unknown origin); procedure, shortened: as §1
T3 sequence (P08172 whole entry): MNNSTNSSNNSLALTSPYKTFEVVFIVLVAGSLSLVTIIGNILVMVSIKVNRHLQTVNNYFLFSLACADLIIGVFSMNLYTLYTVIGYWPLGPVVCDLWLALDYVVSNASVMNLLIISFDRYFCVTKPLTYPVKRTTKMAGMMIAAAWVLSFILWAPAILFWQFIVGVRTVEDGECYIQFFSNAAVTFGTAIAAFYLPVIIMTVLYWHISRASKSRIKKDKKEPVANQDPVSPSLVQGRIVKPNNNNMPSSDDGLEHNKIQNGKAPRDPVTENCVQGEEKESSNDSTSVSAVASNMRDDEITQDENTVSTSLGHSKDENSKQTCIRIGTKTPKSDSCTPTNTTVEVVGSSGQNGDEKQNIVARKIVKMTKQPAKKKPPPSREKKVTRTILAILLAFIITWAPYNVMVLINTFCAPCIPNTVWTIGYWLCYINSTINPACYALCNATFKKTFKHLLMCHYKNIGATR

[13] = species: Homo sapiens; test: Selectivity index, ratio of Ki for displacement of [3H] prazosin from alpha1A adrenergic receptor to Ki for displacement of [3H] Spiperone from human D4.4 receptor expressed in CHO cells; format: cell-based
[14] = target: T4, Muscarinic acetylcholine receptor M1 (Homo sapiens, UniProt P11229); test: Displacement of [3H] NMS from muscarinic M1 receptor (unknown origin); procedure, shortened: as §1
T4 sequence (P11229 whole entry): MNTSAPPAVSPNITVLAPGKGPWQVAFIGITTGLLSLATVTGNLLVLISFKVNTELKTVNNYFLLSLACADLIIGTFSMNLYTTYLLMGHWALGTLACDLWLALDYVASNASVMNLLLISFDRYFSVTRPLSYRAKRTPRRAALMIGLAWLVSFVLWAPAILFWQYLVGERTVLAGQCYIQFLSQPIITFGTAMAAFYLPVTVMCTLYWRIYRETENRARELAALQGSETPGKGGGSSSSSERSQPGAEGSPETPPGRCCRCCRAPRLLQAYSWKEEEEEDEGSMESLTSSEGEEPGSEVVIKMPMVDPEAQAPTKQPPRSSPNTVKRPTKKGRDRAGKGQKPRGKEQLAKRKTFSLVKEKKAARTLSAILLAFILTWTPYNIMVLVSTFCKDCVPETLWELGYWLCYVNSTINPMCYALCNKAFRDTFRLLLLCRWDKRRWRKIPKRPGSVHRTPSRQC

[15] = target: Beta-2 adrenergic receptor (Homo sapiens, UniProt P07550); test: Displacement of [3H] CGP12177 from beta2 adrenergic receptor (unknown origin)
Chain of Beta-2 adrenergic receptor (P07550 whole entry): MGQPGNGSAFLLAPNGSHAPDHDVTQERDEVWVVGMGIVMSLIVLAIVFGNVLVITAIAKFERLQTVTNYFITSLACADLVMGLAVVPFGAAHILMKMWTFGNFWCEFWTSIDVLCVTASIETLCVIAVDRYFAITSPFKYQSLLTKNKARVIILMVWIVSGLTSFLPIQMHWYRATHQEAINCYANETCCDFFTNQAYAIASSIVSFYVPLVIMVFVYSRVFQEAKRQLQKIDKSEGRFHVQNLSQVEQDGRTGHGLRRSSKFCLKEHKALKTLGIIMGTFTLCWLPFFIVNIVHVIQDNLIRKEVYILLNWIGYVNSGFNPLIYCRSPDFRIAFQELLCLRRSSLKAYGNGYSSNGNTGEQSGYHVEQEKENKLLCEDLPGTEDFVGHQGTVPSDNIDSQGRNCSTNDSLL

- Ki [1]: 860 nM
- Ki [2]: 1000 nM
- Ki [3]: 37000 nM
- Ki [4]: 110 nM
- Ki [5]: 310 nM
- Ki [6]: 2300 nM
- Ki [7]: 130 nM
- Activity [8]: inactive
- Ki [9]: 19000 nM
- Ki [11]: 360 nM
- Ki [12]: 17000 nM
- Ki [14]: 15000 nM
- Ki [15]: 4500 nM
Structure (SMILES): COc1ccccc1N1CCN(CCCNC(=O)NN(Cc2ccc(F)cc2)c2ccccc2)CC1
- Ratio Ki [10]: 200
- Ratio Ki [13]: 2.9

Source: ChEMBL document CHEMBL4321823, “Benzyl Phenylsemicarbazides: A Chemistry-Driven Approach Leading to G Protein-Biased Dopamine D4 Receptor Agonists with High Subtype Selectivity” (J Med Chem, 2019)
